Experimental data published in ChEMBL document CHEMBL4699669, “Discovery of a Potent Adenine-Benzyltriazolo-Pleuromutilin Conjugate with Pronounced Antibacterial Activity against MRSA” (J Med Chem, 2020).
Converted amounts (≈) assume the structure as drawn.

Columns and labels:
Staphylococcus aureus [1] = test: Antibacterial activity against methicilin-resistant Staphylococcus aureus USA300 FPR3757 incubated for 20 to 24 hrs by microbroth dilution assay; assay type: functional; settings: time hrs 20-24
Summary of the method: (§1)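 Broth microdilution per EUCAST in Mueller-Hinton broth. Inoculum 5.0·10^5 CFU/mL, prepared from overnight single-colony cultures at OD600 0.1 then diluted 100x. Final compound concentrations 0.015–16 µg/mL. Incubation at 37 °C for 20–24 h, protected from light. MIC is the lowest concentration with no visible growth. Each replicate uses three cultures; n = 2–3.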

Staphylococcus aureus [2] = test: Antibacterial activity against methicilin-resistant Staphylococcus aureus USA300 FPR3757 incubated for 20 hrs by microbroth dilution assay; assay type: functional
Summary of the method: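 MBC determined from a completed MIC replicate (MRSA USA300 FPR3757, Mueller-Hinton, 5.0·10^5 CFU/mL). […] MBC is the lowest concentration giving a 99.9% reduction of the starting inoculum; n = 3.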

Staphylococcus aureus [3] = test: Antibacterial activity against methicilin-resistant Staphylococcus aureus 55508 incubated for 20 to 24 hrs by microbroth dilution assay; assay type: functional; settings: time hrs 20-24; summary of the method: as §1
Staphylococcus aureus [4] = test: Antibacterial activity against methicilin-resistant Staphylococcus aureus 52518 incubated for 20 to 24 hrs by microbroth dilution assay; assay type: functional; settings: time hrs 20-24; summary of the method: as §1
Staphylococcus aureus [5] = test: Antibacterial activity against methicilin-resistant Staphylococcus aureus 4828 incubated for 20 to 24 hrs by microbroth dilution assay; assay type: functional; settings: time hrs 20-24; summary of the method: as §1
[6] = tested on: Staphylococcus epidermidis; test: Antibacterial activity against methicilin-resistant Staphylococcus epidermis 933010 incubated for 20 to 24 hrs by microbroth dilution assay; assay type: functional; settings: time hrs 20-24; summary of the method: as §1
Caco-2 [7] = test: Cytotoxicity against differentiated human Caco2 cells assessed as increase in ATP level at 33 ug/ml incubated for 3 hrs by Cell-titer Glo assay; assay type: cell-based; settings: caco-2, 3 h, dose 33 µg/ml
Summary of the method: (§2)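 Cells rinsed of growth medium, then exposed 3 h at 37 °C, 220 rpm, light-protected, to compound in HBSS with 10 mM HEPES, pH 7.4 (final DMSO <1% at top concentrations). Plates equilibrated 10 min at rt, CellTiter-Glo 2.0 added, mixed 2 min, signal stabilized 10 min. Luminescence (ATP) normalized to HBSS-only control cells. Mean ± SD of 3 wells, one passage.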

Caco-2 [8] = test: Cytotoxicity against differentiated human Caco2 cells assessed as ATP level at 33 ug/ml incubated for 3 hrs by Cell-titer Glo assay; assay type: cell-based; settings: caco-2, 3 h, dose 33 µg/ml; summary of the method: as §2
Caco-2 [9] = test: Cytotoxicity against human Caco2 cells assessed as cell viability at 33 ug/ml incubated for 3 hrs by MTT assay; assay type: cell-based; settings: caco-2, 3 h, dose 33 µg/ml
Summary of the method: (§3)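 Undifferentiated Caco-2 cells, medium aspirated, treated 3 h at 37 °C, 220 rpm with compound in HEPES-buffered HBSS (HBSS alone as negative control, SDS as positive control). MTT then added (final 0.5 mg mL⁻¹) for 2 h more. Formazan dissolved overnight at 4 °C in 10 mM HCl/50% isobutanol/10% SDS. Mean ± SD of 3 wells, one passage.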

Caco-2 [10] = test: Cytotoxicity against differentiated human Caco2 cells assessed as increase in ATP level at 100 ug/ml incubated for 3 hrs by Cell-titer Glo assay; assay type: cell-based; settings: caco-2, 3 h, dose 100 µg/ml; summary of the method: as §2
Caco-2 [11] = test: Cytotoxicity against undifferentiated human Caco2 cells assessed as ATP level at 100 ug/ml incubated for 3 hrs by Cell-titer Glo assay; assay type: cell-based; settings: caco-2, 3 h, dose 100 µg/ml; summary of the method: as §2
Caco-2 [12] = test: Cytotoxicity against human Caco2 cells assessed as cell viability at 100 ug/ml incubated for 3 hrs by MTT assay; assay type: cell-based; settings: caco-2, 3 h, dose 100 µg/ml; summary of the method: as §3
[13] = Cytotoxicity against human PC3 cells assessed as decrease in ATP level at 100 ug/ml incubated for 3 hrs by Cell-titer Glo assay relative to control; assay type: cell-based, PC-3; settings: at 100 µg/mL, read-out: INH; summary of the method: as §2

Row | Compound | MIC (Staphylococcus aureus [1]) [µg/mL] | MBC (Staphylococcus aureus [2]) [µg/mL] | MIC (Staphylococcus aureus [3]) [µg/mL] | MIC (Staphylococcus aureus [4]) [µg/mL] | MIC (Staphylococcus aureus [5]) [µg/mL] | MIC [6] [µg/mL] | Activity (Caco-2 [7]) | Activity (Caco-2 [8]) | Activity (Caco-2 [9]) | Activity (Caco-2 [10]) | Activity (Caco-2 [11]) | Activity (Caco-2 [12]) | cytotoxicity at 3 h, 100 ug/ml [13] [%]
1 | C=C[C@]1(C)C[C@@H](OC(=O)CS[C@@H]2C[C@H]3CC[C@@H](C2)N3C)[C@]2(C)[C@H](C)CC[C@]3(CCC(=O)[C@H]32)[C@@H](C)[C@@H]1O [RETAPAMULIN] | 0.25 (≈ 0.483 µM) | > 2 | 0.25 (≈ 0.483 µM) | 0.12 (≈ 0.232 µM) | 0.25 (≈ 0.483 µM) | 0.5 (≈ 0.966 µM) | Toxic | Non-Toxic | Non-Toxic | – | – | – | –
2 | C=C[C@]1(C)C[C@@H](OC(=O)CSC(C)(C)CNC(=O)[C@H](N)C(C)C)[C@]2(C)[C@H](C)CC[C@]3(CCC(=O)[C@H]32)[C@@H](C)[C@@H]1O [VALNEMULIN] | 0.06 (≈ 0.106 µM) | 0.12 (≈ 0.212 µM) | 0.12 (≈ 0.212 µM) | 0.06 (≈ 0.106 µM) | 0.06 (≈ 0.106 µM) | 0.25 (≈ 0.443 µM) | – | – | – | Toxic | Non-Toxic | Non-Toxic | 22
